# Experimental data reported in ChEMBL document CHEMBL5046217, “Discovery of New Imidazo[2,1-b]thiazole Derivatives as Potent Pan-RAF Inhibitors with Promising In Vitro and In Vivo Anti-melanoma Activity” (J Med Chem, 2021).
# Legend:
# [1] = target: Mitogen-activated protein kinase 14 (Homo sapiens, UniProt Q16539); test: Inhibition of MAPK14 (unknown origin) incubated for 1 hr by qPCR analysis
# In short: (§1)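 Competition binding assay. Kinases were either T7-phage-tagged (grown in an E. coli BL21-derived host) or expressed in HEK-293 cells and DNA-tagged. […] Bound kinase was eluted with non-biotinylated ligand and quantified by qPCR.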
# [2] = target: Mitogen-activated protein kinase 8 (Homo sapiens, UniProt P45983); test: Inhibition of MAPK8 (unknown origin) incubated for 1 hr by qPCR analysis; in short: as §1
# [3] = target: Mitogen-activated protein kinase 11 (Homo sapiens, UniProt Q15759); test: Inhibition of MAPK11 (unknown origin) incubated for 1 hr by qPCR analysis; in short: as §1
# Mitogen-activated protein kinase 11, sequence (Q15759 whole entry): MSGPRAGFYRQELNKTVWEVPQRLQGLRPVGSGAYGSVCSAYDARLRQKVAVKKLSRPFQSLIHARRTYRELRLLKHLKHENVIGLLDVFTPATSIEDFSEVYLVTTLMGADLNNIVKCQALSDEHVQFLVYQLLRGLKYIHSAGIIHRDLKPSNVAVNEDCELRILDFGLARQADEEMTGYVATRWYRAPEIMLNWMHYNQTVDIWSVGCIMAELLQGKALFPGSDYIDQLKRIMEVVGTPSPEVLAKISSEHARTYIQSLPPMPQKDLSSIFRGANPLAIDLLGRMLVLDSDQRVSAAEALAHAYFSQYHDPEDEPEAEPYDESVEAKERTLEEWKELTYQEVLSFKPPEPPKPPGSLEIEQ
# [4] = target: T1, Receptor-type tyrosine-protein kinase FLT3 (Homo sapiens, UniProt P36888); test: Inhibition of FLT3 (unknown origin) incubated for 1 hr by qPCR analysis; in short: as §1
# T1 sequence (P36888 whole entry): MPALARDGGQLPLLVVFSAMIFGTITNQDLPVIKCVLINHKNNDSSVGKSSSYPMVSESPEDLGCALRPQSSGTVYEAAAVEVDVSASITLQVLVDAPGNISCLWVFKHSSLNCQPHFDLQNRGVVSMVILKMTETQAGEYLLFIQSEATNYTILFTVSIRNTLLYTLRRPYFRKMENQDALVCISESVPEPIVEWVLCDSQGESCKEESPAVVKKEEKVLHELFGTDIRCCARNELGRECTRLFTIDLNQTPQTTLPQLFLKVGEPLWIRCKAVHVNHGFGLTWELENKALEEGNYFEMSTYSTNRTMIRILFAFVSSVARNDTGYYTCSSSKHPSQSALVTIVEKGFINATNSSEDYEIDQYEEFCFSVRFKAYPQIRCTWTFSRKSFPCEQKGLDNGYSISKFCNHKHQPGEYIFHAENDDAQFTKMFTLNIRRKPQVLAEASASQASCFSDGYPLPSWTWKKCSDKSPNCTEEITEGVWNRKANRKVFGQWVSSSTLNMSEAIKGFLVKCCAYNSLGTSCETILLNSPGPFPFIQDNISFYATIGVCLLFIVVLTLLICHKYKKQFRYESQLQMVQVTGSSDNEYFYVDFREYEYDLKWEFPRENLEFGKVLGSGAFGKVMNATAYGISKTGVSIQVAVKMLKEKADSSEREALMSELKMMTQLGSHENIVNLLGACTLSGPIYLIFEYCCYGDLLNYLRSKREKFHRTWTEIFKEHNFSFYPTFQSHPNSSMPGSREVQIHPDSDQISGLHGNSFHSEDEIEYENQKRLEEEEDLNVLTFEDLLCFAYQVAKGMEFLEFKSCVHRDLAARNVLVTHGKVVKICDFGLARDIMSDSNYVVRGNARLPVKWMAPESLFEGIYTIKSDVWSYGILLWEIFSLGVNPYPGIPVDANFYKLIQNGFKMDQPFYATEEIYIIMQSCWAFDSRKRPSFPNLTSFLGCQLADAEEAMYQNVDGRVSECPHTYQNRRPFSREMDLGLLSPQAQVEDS
# [5] = target: RAF proto-oncogene serine/threonine-protein kinase (Homo sapiens, UniProt P04049); test: Inhibition of human wild type CRAF using myelin basic protein as substrate in presence of [gamma-33P]ATP incubated for 40 mins by scintillation counting method
# RAF proto-oncogene serine/threonine-protein kinase, sequence (P04049 whole entry): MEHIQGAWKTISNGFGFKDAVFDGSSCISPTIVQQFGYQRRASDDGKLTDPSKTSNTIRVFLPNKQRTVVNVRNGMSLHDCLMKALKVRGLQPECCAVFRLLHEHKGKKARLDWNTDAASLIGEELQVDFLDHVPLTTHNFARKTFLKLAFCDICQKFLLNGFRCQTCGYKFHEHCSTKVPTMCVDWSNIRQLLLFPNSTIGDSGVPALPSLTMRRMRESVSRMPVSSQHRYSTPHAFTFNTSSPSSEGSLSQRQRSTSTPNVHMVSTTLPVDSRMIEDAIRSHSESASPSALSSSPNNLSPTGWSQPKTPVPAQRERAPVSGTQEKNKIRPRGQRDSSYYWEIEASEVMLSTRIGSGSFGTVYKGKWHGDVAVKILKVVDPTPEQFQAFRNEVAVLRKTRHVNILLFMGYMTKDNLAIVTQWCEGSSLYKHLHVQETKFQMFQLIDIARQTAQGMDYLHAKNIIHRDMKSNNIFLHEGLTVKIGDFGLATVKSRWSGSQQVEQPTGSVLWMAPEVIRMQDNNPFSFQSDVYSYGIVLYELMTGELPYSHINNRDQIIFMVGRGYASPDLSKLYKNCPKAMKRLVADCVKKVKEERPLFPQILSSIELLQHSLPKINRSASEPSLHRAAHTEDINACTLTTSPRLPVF
# [6] = target: Homeodomain-interacting protein kinase 1 (Homo sapiens, UniProt Q86Z02); test: Inhibition of HIPK1 (unknown origin) incubated for 1 hr by qPCR analysis; in short: as §1
# [7] = target: Serine/threonine-protein kinase/endoribonuclease IRE1 (Homo sapiens, UniProt O75460); test: Inhibition of ERN1 (unknown origin) incubated for 1 hr by qPCR analysis; in short: as §1
# Serine/threonine-protein kinase/endoribonuclease IRE1, sequence (O75460 whole entry): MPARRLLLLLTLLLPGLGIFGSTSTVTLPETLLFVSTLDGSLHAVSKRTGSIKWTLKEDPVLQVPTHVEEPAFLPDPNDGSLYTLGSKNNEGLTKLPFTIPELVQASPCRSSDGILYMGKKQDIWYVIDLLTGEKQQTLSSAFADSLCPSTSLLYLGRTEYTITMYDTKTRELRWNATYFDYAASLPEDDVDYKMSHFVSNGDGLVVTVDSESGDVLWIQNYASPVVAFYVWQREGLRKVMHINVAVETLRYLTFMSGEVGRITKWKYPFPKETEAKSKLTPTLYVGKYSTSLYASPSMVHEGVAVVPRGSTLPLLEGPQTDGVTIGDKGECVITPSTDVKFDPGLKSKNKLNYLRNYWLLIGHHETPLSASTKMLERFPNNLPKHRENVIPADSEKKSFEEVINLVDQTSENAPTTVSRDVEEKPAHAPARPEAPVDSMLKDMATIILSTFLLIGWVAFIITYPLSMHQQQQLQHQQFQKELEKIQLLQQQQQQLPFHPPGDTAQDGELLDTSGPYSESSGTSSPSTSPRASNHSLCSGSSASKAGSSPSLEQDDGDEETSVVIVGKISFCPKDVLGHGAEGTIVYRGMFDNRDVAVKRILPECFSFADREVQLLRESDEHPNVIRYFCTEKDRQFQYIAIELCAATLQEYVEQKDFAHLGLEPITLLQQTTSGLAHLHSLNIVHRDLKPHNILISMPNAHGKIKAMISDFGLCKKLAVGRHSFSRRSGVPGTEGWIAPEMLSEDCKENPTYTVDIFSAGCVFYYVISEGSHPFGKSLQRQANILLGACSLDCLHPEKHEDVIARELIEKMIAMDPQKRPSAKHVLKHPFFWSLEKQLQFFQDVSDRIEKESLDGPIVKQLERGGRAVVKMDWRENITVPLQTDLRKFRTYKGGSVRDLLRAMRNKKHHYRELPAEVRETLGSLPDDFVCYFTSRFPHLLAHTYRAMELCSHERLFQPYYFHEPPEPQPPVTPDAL
# [8] = target: Mitogen-activated protein kinase kinase kinase 20 (Homo sapiens, UniProt Q9NYL2); test: Inhibition of ZAK (unknown origin) incubated for 1 hr by qPCR analysis; in short: as §1
# Mitogen-activated protein kinase kinase kinase 20, sequence (Q9NYL2 whole entry): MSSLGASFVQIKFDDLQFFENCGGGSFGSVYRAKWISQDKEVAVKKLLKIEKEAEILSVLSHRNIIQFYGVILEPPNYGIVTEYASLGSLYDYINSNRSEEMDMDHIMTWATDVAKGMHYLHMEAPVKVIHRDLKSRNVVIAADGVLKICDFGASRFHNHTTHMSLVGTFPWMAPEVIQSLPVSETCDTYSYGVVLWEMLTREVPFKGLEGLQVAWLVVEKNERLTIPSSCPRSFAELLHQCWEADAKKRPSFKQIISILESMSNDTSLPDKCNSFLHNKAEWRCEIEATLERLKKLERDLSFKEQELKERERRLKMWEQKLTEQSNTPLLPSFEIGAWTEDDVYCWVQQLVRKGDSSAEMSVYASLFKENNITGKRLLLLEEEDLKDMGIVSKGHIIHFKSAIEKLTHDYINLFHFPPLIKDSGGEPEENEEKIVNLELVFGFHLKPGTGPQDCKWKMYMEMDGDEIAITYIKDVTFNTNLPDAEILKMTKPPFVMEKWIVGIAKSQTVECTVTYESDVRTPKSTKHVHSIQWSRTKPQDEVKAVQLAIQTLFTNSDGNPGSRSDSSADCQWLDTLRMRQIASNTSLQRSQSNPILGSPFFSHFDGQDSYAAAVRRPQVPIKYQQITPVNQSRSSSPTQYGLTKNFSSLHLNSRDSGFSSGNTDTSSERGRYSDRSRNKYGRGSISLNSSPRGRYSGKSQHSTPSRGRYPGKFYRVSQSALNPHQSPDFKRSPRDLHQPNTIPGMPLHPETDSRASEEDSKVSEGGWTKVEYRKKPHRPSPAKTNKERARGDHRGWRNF
# [9] = target: Fibroblast growth factor receptor 1 (Homo sapiens, UniProt P11362); test: Inhibition of FGFR1 (unknown origin) incubated for 1 hr by qPCR analysis
# [10] = target: Serine/threonine-protein kinase B-raf (Homo sapiens, UniProt P15056, V600E); test: Inhibition of human BRAF V600E mutant using myelin basic protein as substrate in presence of [gamma-33P]ATP incubated for 40 mins by scintillation counting method
# Serine/threonine-protein kinase B-raf (Homo sapiens, UniProt P15056, V600E), sequence (P15056 2-766 V600E limits assumed): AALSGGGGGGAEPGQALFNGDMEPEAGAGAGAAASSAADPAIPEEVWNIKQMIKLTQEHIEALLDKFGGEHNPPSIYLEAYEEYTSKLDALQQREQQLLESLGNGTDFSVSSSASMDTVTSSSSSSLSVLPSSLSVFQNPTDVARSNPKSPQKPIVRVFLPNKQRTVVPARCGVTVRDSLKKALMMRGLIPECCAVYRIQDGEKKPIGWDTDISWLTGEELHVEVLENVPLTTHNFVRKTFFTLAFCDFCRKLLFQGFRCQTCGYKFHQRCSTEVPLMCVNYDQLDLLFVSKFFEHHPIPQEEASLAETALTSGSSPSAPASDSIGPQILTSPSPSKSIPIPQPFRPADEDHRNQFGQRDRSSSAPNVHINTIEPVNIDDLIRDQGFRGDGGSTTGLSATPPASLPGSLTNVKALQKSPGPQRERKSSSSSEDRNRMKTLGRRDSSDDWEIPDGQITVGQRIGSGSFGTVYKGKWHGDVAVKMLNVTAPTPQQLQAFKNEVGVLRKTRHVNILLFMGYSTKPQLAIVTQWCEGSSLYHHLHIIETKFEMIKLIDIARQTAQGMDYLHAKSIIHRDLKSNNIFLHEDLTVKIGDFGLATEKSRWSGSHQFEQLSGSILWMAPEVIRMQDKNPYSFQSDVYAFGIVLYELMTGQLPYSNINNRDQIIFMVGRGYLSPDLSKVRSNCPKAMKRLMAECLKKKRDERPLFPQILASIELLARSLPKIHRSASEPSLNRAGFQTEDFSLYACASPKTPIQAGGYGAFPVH
# In short: (§2)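 Radiometric kinase assay run at Reaction Biology. Kinase (5−10 mU) in 25 mM Tris pH 7.5, 0.02 mM EGTA, 10 mM magnesium acetate with 0.66 mg/mL myelin basic protein and [γ-33P]ATP at 1 μM ATP. Reaction started with Mg-ATP and run 40 min at room temperature, then stopped with 3% phosphoric acid. Spotted on P30 filtermat, washed, scintillation counted.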
# [11] = target: Serine/threonine-protein kinase B-raf (Homo sapiens, UniProt P15056); test: Inhibition of human wild type BRAF using myelin basic protein as substrate in presence of [gamma-33P]ATP incubated for 40 mins by scintillation counting method; in short: as §2
# Serine/threonine-protein kinase B-raf (Homo sapiens, UniProt P15056), sequence (P15056 whole entry): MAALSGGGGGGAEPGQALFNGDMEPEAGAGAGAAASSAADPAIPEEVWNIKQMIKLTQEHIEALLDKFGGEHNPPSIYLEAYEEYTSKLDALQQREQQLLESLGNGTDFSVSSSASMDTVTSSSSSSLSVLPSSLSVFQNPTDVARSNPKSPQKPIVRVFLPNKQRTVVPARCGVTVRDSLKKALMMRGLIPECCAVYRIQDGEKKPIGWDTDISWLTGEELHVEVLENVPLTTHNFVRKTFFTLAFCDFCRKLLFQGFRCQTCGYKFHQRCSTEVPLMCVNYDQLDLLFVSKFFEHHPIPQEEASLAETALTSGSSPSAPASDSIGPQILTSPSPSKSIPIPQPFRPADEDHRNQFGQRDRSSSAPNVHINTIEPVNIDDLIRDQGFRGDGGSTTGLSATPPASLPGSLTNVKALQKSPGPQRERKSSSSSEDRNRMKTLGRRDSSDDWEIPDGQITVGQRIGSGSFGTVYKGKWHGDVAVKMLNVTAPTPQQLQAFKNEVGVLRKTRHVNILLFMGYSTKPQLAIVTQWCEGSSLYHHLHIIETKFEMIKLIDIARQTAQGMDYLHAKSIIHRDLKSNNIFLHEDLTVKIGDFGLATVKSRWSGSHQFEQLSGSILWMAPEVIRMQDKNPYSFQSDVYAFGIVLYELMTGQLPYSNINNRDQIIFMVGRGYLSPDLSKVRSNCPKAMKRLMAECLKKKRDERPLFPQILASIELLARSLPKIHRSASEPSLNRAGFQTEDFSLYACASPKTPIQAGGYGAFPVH
# [12] = system: Panel melanoma (Carcinoma cell lines); test: cells; conditions: Homo sapiens, 48 h, read-out: INH
# [13] = target: Tyrosine-protein kinase ABL1 (Homo sapiens, UniProt P00519); test: Inhibition of ABL1 (unknown origin) incubated for 1 hr by qPCR analysis
# [14] = system: UACC-62; test: Antiproliferative activity against human UACC-62 cells assessed as total growth inhibition measured after 48 hrs by SRB assay; conditions: UACC-62, 48 h
# [15] = system: SK-MEL-2; test: Antiproliferative activity against human SK-MEL-2 cells assessed as total growth inhibition measured after 48 hrs by SRB assay; conditions: SK-MEL-2, 48 h
# [16] = system: Malme-3M; test: Antiproliferative activity against human Malme-3M cells assessed as total growth inhibition measured after 48 hrs by SRB assay
# [17] = Cytotoxicity against human L132 cells assessed as cell growth inhibition incubated for 48 hrs by MTT assay; type: toxicity, cell-based
# [18] = system: Malme-3M; test: Antiproliferative activity against human Malme-3M cells assessed as cell growth inhibition measured after 48 hrs by SRB assay
# [19] = system: UACC-62; test: Antiproliferative activity against human UACC-62 cells assessed as cell growth inhibition measured after 48 hrs by SRB assay; conditions: UACC-62, 48 h
# [20] = system: SK-MEL-28; test: Antiproliferative activity against human SK-MEL-28 cells assessed as total growth inhibition measured after 48 hrs by SRB assay; conditions: SK-MEL-28, 48 h
# [21] = system: SK-MEL-5; test: Antiproliferative activity against human SK-MEL-5 cells assessed as total growth inhibition measured after 48 hrs by SRB assay; conditions: SK-MEL-5, 48 h
# [22] = Cytotoxicity against human BJ cells assessed as cell growth inhibition incubated for 48 hrs by MTT assay; type: toxicity, cell-based
# In short: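 BJ1 normal skin fibroblasts were seeded at 10 × 10³ cells/well with compound in triplicate wells and grown in DMEM-F12 at 37 °C, 5% CO₂, across an eight-point dilution series. Growth inhibition was calculated as (1 − T/C) × 100, and IC50 was taken from the dose–response curve.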
# [23] = system: M14; test: Antiproliferative activity against human M14 cells assessed as total growth inhibition measured after 48 hrs by SRB assay; conditions: M14, 48 h
# [24] = system: LOX IMVI; test: Antiproliferative activity against human LOX IMVI cells assessed as total growth inhibition measured after 48 hrs by SRB assay
# [25] = system: LOX IMVI; test: Antiproliferative activity against human LOX IMVI cells assessed as cell growth inhibition measured after 48 hrs by SRB assay
# [26] = system: Panel prostate (Carcinoma cell lines); test: Antiproliferative activity against human Panel prostate (Carcinoma cell lines) assessed as cell growth inhibition measured after 48 hrs by SRB assay
# [27] = system: SK-MEL-28; test: Antiproliferative activity against human SK-MEL-28 cells assessed as cell growth inhibition measured after 48 hrs by SRB assay; conditions: SK-MEL-28, 48 h
# [28] = system: Panel leukemia (Carcinoma cell lines); test: Antiproliferative activity against human Panel leukemia (Carcinoma cell lines) assessed as cell growth inhibition measured after 48 hrs by SRB assay
# [29] = system: NSCLC; test: Antiproliferative activity against human NSCLC cell line assessed as cell growth inhibition measured after 48 hrs by SRB assay
# [30] = system: Panel breast (Carcinoma cell lines); test: Antiproliferative activity against human Panel breast (Carcinoma cell lines) assessed as cell growth inhibition measured after 48 hrs by SRB assay
# [31] = in vitro; conditions: human, BJ cells and Malme-3M cells
# [32] = system: MDA-MB-435; test: Antiproliferative activity against human MDA-MB-435 cells assessed as cell growth inhibition measured after 48 hrs by SRB assay; conditions: MDA-MB-435, 48 h
# [33] = system: UACC-257; test: Antiproliferative activity against human UACC-257 cells assessed as cell growth inhibition measured after 48 hrs by SRB assay; conditions: UACC-257, 48 h
# [34] = system: Panel melanoma (Carcinoma cell lines); test: Antiproliferative activity against human Panel melanoma (Carcinoma cell lines) assessed as cell growth inhibition measured after 48 hrs by SRB assay
# [35] = system: M14; test: Antiproliferative activity against human M14 cells assessed as cell growth inhibition measured after 48 hrs by SRB assay; conditions: M14, 48 h
# [36] = system: Panel CNS (Carcinoma cell lines); test: Antiproliferative activity against human Panel CNS (Carcinoma cell lines) assessed as cell growth inhibition measured after 48 hrs by SRB assay
# [37] = system: Panel ovarian (Carcinoma cell lines); test: Antiproliferative activity against human Panel ovarian (Carcinoma cell lines) assessed as cell growth inhibition measured after 48 hrs by SRB assay
# [38] = system: Panel colon (Carcinoma cell lines); test: Antiproliferative activity against human Panel colon (Carcinoma cell lines) assessed as cell growth inhibition measured after 48 hrs by SRB assay
# [39] = system: UACC-257; test: Antiproliferative activity against human UACC-257 cells assessed as total growth inhibition measured after 48 hrs by SRB assay; conditions: UACC-257, 48 h
# [40] = system: SK-MEL-5; test: Antiproliferative activity against human SK-MEL-5 cells assessed as cell growth inhibition measured after 48 hrs by SRB assay; conditions: SK-MEL-5, 48 h
# [41] = system: Panel renal (Carcinoma cell lines); test: Antiproliferative activity against human Panel renal (Carcinoma cell lines) assessed as cell growth inhibition measured after 48 hrs by SRB assay
# [42] = system: SK-MEL-2; test: Antiproliferative activity against human SK-MEL-2 cells assessed as cell growth inhibition measured after 48 hrs by SRB assay; conditions: SK-MEL-2, 48 h
# [43] = system: MDA-MB-435; test: Antiproliferative activity against human MDA-MB-435 cells assessed as total growth inhibition measured after 48 hrs by SRB assay; conditions: MDA-MB-435, 48 h
# Mitogen-activated protein kinase 14, sequence (Q16539 whole entry): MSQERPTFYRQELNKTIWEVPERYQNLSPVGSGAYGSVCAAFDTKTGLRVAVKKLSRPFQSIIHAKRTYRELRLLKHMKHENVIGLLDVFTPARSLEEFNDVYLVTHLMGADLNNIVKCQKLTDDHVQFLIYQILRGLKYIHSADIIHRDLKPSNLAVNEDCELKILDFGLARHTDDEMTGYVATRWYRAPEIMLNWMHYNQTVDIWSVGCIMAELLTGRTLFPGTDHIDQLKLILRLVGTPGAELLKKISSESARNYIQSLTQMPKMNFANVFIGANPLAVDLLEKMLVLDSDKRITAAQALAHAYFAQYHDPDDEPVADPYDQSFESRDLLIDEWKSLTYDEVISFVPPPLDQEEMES
smiles,measurement,setting,value
COc1cccc(-c2nc3sccn3c2-c2ccnc(NCCNS(=O)(=O)c3ccc(C(F)(F)F)cc3)n2)c1,IC50,[1],0.098 µM
same,IC50,[2],0.42 µM
same,IC50,[3],0.12 µM
same,IC50,[4],2.17 µM
same,IC50,[5],0.142 µM
same,IC50,[6],4.58 µM
same,IC50,[7],> 20 µM
same,IC50,[8],8.11 µM
same,IC50,[9],15.6 µM
COc1cccc(-c2nc3sccn3c2-c2ccnc(NCCCNS(=O)(=O)c3cccc(F)c3)n2)c1,IC50,[1],0.088 µM
same,IC50,[2],0.36 µM
same,IC50,[10],0.102 µM
same,IC50,[3],0.095 µM
same,IC50,[4],2.98 µM
same,IC50,[5],0.111 µM
same,IC50,[11],0.526 µM
same,IC50,[6],3.84 µM
same,IC50,[7],15.6 µM
same,IC50,[8],11.3 µM
same,IC50,[9],11.8 µM
COc1cccc(-c2nc3sccn3c2-c2ccnc(NCCCNS(=O)(=O)c3ccc(F)cc3)n2)c1,IC50,[10],0.0903 µM
same,IC50,[5],0.0952 µM
same,IC50,[11],0.43 µM
same,inhibition at 10 µM,[12],101%
O=S(=O)(NCCNc1nccc(-c2c(-c3cccc(O)c3)nc3sccn23)n1)c1ccc(F)cc1,IC50,[1],2.01 µM
same,IC50,[2],1.35 µM
same,IC50,[3],1.21 µM
same,IC50,[4],1.99 µM
same,IC50,[5],0.006 µM
same,IC50,[11],0.0027 µM
same,IC50,[6],5.13 µM
same,IC50,[7],9.54 µM
same,IC50,[8],7.58 µM
same,IC50,[13],10.4 µM
CC1(C)CN(CCNc2nccc(-c3c(-c4cccc(O)c4)nc4sccn34)n2)S(=O)(=O)N1,IC50,[10],0.00635 µM
same,IC50,[5],0.00426 µM
same,IC50,[11],0.0103 µM
same,inhibition at 10 µM,[12],79.7%
CN1CCCN(CCNc2nccc(-c3c(-c4cccc(O)c4)nc4sccn34)n2)S1(=O)=O,TGI,[14],3.14 µM
same,TGI,[15],7.36 µM
same,TGI,[16],0.408 µM
same,IC50 at 48 h,[17],93.6 µM
same,IC50,[18],0.036 µM
same,IC50,[19],0.058 µM
same,TGI,[20],52 µM
same,TGI,[21],10.3 µM
same,IC50 at 48 h,[22],75.6 µM
same,IC50,[10],0.00377 µM
same,TGI,[23],12.9 µM
same,TGI,[24],28.2 µM
same,IC50,[25],4.36 µM
same,IC50,[26],11.6 µM
same,IC50,[27],0.24 µM
same,IC50,[28],11.9 µM
same,IC50,[29],13.6 µM
same,IC50,[30],11.9 µM
same,selectivity ratio,[31],2100
same,IC50,[32],0.49 µM
same,IC50,[5],0.00196 µM
same,IC50,[33],8.21 µM
same,IC50,[11],0.00633 µM
same,IC50,[34],1.79 µM
same,IC50,[35],0.174 µM
same,IC50,[36],16.4 µM
same,IC50,[37],12.1 µM
same,IC50,[38],8.08 µM
same,TGI,[39],> 100 µM
same,IC50,[40],0.348 µM
same,inhibition at 10 µM,[12],84.8%
same,IC50,[41],5.98 µM
same,IC50,[42],2.26 µM
same,TGI,[43],51.6 µM
COc1ccc(S(=O)(=O)NCCCNc2nccc(-c3c(-c4ccccc4)nc4sccn34)n2)cc1,IC50,[10],0.0661 µM
same,IC50,[5],0.0983 µM
same,IC50,[11],0.299 µM
COc1cccc(-c2nc3sccn3c2-c2ccnc(NCCNS(=O)(=O)c3ccc(F)cc3)n2)c1,IC50,[10],0.115 µM
same,IC50,[5],0.1 µM
same,IC50,[11],0.522 µM
